Assay results published in ChEMBL document CHEMBL1133742, “17beta-O-Aminoalkyloximes of 5beta-androstane-3beta,14beta-diol with digitalis-like activity: synthesis, cardiotonic activity, structure-activity relationships, and molecular modeling of the Na(+),K(+)-ATPase receptor” (J Med Chem, 2000).

Assays:
Cavia porcellus [1] = assay: Compound dose producing 80% of increase in dP/dt in anesthetized guinea pig during slow intravenous infusion of 41.4 uM solution.; type: functional
Procedure, shortened: (§1)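 Anesthetized guinea pigs with jugular vein cannula and tracheal intubation (spontaneous respiration); +dP/dt recorded. Compound dissolved in DMSO, diluted with physiological solution to 1% DMSO final, infused IV at 0.16 mL/min until death or up to 90 min. Starting infusate concentration was based on the atrial EC50. Doses for maximal inotropic effect and for death determined; ED80 taken from dose–response curves. Means ± SEM where possible.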

[2] = Percent increase in force of contraction in vitro determined using electrically driven guinea pig left atrium.; type: functional; details: Cavia porcellus, Cardiac atrium
Procedure, shortened: (§2)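 Isolated guinea pig atria in solution bubbled with 95% O2/5% CO2, field-stimulated by platinum electrodes at 1 Hz (1 ms square pulses, twice threshold voltage). After 60 min equilibration, cumulative concentrations added, each held until maximal response or arrhythmia.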

Cavia porcellus [3] = organism: Cavia porcellus; assay: Concentration producing 50% of the maximal increase in the force of contraction in isolated guinea pig left atrium; type: functional; details: Cardiac atrium; procedure, shortened: as §2
Cavia porcellus [4] = assay: Compound dose causing lethality in anesthetized guinea pig during slow intravenous infusion of 41.4 uM solution.; type: toxicity, organism-based; details: in vivo; procedure, shortened: as §1
Cavia porcellus [5] = assay: Compound dose producing maximum increase in dP/dt, in anesthetized guinea pig during slow intravenous infusion of 41.4 uM solution.; type: functional; procedure, shortened: as §1
Cavia porcellus [6] = assay: Compound dose producing maximum inotropic effect in anesthetized guinea pig during slow intravenous infusion of 41.4 uM solution.; type: functional; procedure, shortened: as §1
[7] = target: Sodium/potassium-transporting ATPase; assay: In vitro inhibitory concentration against dog kidney Na+/K+ ATPase; type: protein-complex assay, Canis lupus familiaris
Procedure, shortened: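 Na+,K+-ATPase isolated and purified from dog kidney. Inhibition measured as percent hydrolysis of 32P-ATP with versus without compound. […] Single-concentration entries report percent inhibition at the stated concentration. Compounds tested within 1–4 h of dissolution.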

Cavia porcellus [8] = assay: Compound dose producing maximum increase in dP/dt, in anesthetized guinea pig during slow intravenous infusion of 12.8 uM solution.; type: functional; procedure, shortened: as §1
Cavia porcellus [9] = assay: Compound dose causing lethality in anesthetized guinea pig during slow intravenous infusion of 12.8 uM solution.; type: toxicity, organism-based; details: in vivo; procedure, shortened: as §1
Cavia porcellus [10] = assay: Compound dose producing 80% of increase in dP/dt in anesthetized guinea pig during slow intravenous infusion of 12.8 uM solution.; type: functional; procedure, shortened: as §1
Cavia porcellus [11] = assay: Compound dose producing maximum inotropic effect in anesthetized guinea pig during slow intravenous infusion of 12.8 uM solution.; type: functional; procedure, shortened: as §1
Cavia porcellus [12] = assay: Compound dose producing 80% of increase in dP/dt in anesthetized guinea pig during slow intravenous infusion of 375 uM solution.; type: functional; procedure, shortened: as §1
Cavia porcellus [13] = assay: Compound dose causing lethality in anesthetized guinea pig during slow intravenous infusion of 375 uM solution.; type: toxicity, organism-based; details: in vivo; procedure, shortened: as §1
Cavia porcellus [14] = assay: Compound dose producing maximum increase in dP/dt, in anesthetized guinea pig during slow intravenous infusion of 375 uM solution.; type: functional; procedure, shortened: as §1
Cavia porcellus [15] = assay: Compound dose producing maximum inotropic effect in anesthetized guinea pig during slow intravenous infusion of 375 uM solution.; type: functional; procedure, shortened: as §1
Cavia porcellus [16] = assay: Compound dose producing maximum increase in dP/dt, in anesthetized guinea pig during slow intravenous infusion of 1000 uM solution.; type: functional; procedure, shortened: as §1
Cavia porcellus [17] = assay: Compound dose causing lethality in anesthetized guinea pig during slow intravenous infusion of 1000 uM solution.; type: toxicity, organism-based; details: in vivo; procedure, shortened: as §1
Cavia porcellus [18] = assay: Compound dose producing 80% of increase in dP/dt in anesthetized guinea pig during slow intravenous infusion of 1000 uM solution.; type: functional; procedure, shortened: as §1
Cavia porcellus [19] = assay: Compound dose producing maximum inotropic effect in anesthetized guinea pig during slow intravenous infusion of 1000 uM solution.; type: functional; procedure, shortened: as §1
Cavia porcellus [20] = assay: Compound dose producing maximum increase in dP/dt, in anesthetized guinea pig during slow intravenous infusion of 11.0 uM solution.; type: functional; procedure, shortened: as §1
Cavia porcellus [21] = assay: Compound dose causing lethality in anesthetized guinea pig during slow intravenous infusion of 11.0 uM solution.; type: toxicity, organism-based; details: in vivo; procedure, shortened: as §1
[22] = In vitro maximum inotropic effect on contractile force of an electrically driven guinea pig left atrium.; type: functional, Cavia porcellus, Cardiac atrium; procedure, shortened: as §2
Cavia porcellus [23] = assay: Compound dose producing 80% of increase in dP/dt in anesthetized guinea pig during slow intravenous infusion of 11.0 uM solution.; type: functional; procedure, shortened: as §1
Cavia porcellus [24] = assay: Compound dose producing maximum inotropic effect in anesthetized guinea pig during slow intravenous infusion of 11.0 uM solution.; type: functional; procedure, shortened: as §1
Cavia porcellus [25] = assay: Compound dose producing 80% of increase in dP/dt in anesthetized guinea pig during slow intravenous infusion of 51.2 uM solution.; type: functional
Procedure, shortened: (§3)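 Anesthetized guinea pig; jugular vein cannula, trachea intubated, spontaneous respiration. After stabilization, compound in physiological solution with 1% DMSO (final) infused at 0.16 mL/min until death or up to 90 min. Infused concentration chosen from the paced guinea pig atria EC50. Read-out is +dP/dt. Doses for the maximal inotropic increase and for death were determined; ED80 (80% increase over basal) came from dose-response curves. Means ± SEM.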

Cavia porcellus [26] = assay: Compound dose causing lethality in anesthetized guinea pig during slow intravenous infusion of 51.2 uM solution.; type: toxicity, organism-based; details: in vivo; procedure, shortened: as §1
Cavia porcellus [27] = assay: Compound dose producing maximum increase in dP/dt, in anesthetized guinea pig during slow intravenous infusion of 51.2 uM solution.; type: functional; procedure, shortened: as §3
Cavia porcellus [28] = assay: Compound dose producing maximum inotropic effect in anesthetized guinea pig during slow intravenous infusion of 51.2 uM solution.; type: functional; procedure, shortened: as §3
Cavia porcellus [29] = assay: Compound dose causing lethality in anesthetized guinea pig during slow intravenous infusion of 220 uM solution.; type: toxicity, organism-based; details: in vivo; procedure, shortened: as §1
Cavia porcellus [30] = assay: Compound dose producing 80% of increase in dP/dt in anesthetized guinea pig during slow intravenous infusion of 220 uM solution.; type: functional; procedure, shortened: as §1
Cavia porcellus [31] = assay: Compound dose producing maximum increase in dP/dt, in anesthetized guinea pig during slow intravenous infusion of 220 uM solution.; type: functional; procedure, shortened: as §1
Cavia porcellus [32] = assay: Compound dose producing maximum inotropic effect in anesthetized guinea pig during slow intravenous infusion of 220 uM solution.; type: functional; procedure, shortened: as §1

Q: With `C[C@]12CC[C@H](O)C[C@H]1CC[C@@H]1[C@@H]2CC[C@]2(C)[C@@H](/C=N/OCCCN)CC[C@]12O.O=C(O)C(=O)O` as the compound, how does the ED80 (Cavia porcellus [1]) read?
A: 0.24 µM/kg

Q: And the Emax [2]?
A: 126%

Q: What about the EC50 (Cavia porcellus [3]) of the same compound?
A: 0.18 µM

Q: What about the LD (Cavia porcellus [4]) of the same compound?
A: 0.663 µM/kg

Q: What about the Emax (Cavia porcellus [5]) of the same compound?
A: 163%

Q: What about the Emax (Cavia porcellus [6]) of the same compound?
A: 0.435 µM/kg

Q: What about the IC50 [7] of the same compound?
A: 0.02 µM

Q: With `CC(/C=N/OCCN)=C\[C@H]1CC[C@]2(O)[C@@H]3CC[C@@H]4C[C@@H](O)CC[C@]4(C)[C@H]3CC[C@]12C.O=C(O)/C=C/C(=O)O` as the compound, how does the Emax (Cavia porcellus [8]) read?
A: 152%

Q: What about the LD (Cavia porcellus [9]) of the same compound?
A: 0.292 µM/kg

Q: What about the Emax [2] of the same compound?
A: 115%

Q: And the EC50 (Cavia porcellus [3])?
A: 0.07 µM

Q: And the ED80 (Cavia porcellus [10])?
A: 0.128 µM/kg

Q: And the Emax (Cavia porcellus [11])?
A: 0.201 µM/kg

Q: And the IC50 [7]?
A: 0.03 µM

Q: With `CC(/C=N/OCCCN)=C\[C@H]1CC[C@]2(O)[C@@H]3CC[C@@H]4C[C@@H](O)CC[C@]4(C)[C@H]3CC[C@]12C.O=C(O)C(=O)O` as the compound, how does the ED80 (Cavia porcellus [12]) read?
A: 0.447 µM/kg

Q: And the Emax [2]?
A: 90%

Q: What about the EC50 (Cavia porcellus [3]) of the same compound?
A: 0.17 µM

Q: What about the LD (Cavia porcellus [13]) of the same compound?
A: 1.67 µM/kg

Q: And the Emax (Cavia porcellus [14])?
A: 99%

Q: What about the Emax (Cavia porcellus [15]) of the same compound?
A: 0.884 µM/kg

Q: What about the IC50 [7] of the same compound?
A: 0.2 µM

Q: Which Emax (Cavia porcellus [16]) does the source give for `C[C@]12CC[C@H](O)C[C@H]1CC[C@@H]1[C@@H]2CC[C@]2(C)[C@@H](/C=N/OCCCCN)CC[C@]12O.O=C(O)C(=O)O` here?
A: 148%

Q: What about the LD (Cavia porcellus [17]) of the same compound?
A: 14.8 µM/kg

Q: What about the Emax [2] of the same compound?
A: 92%

Q: And the EC50 (Cavia porcellus [3])?
A: 2.9 µM

Q: What about the ED80 (Cavia porcellus [18]) of the same compound?
A: 1.41 µM/kg

Q: What about the Emax (Cavia porcellus [19]) of the same compound?
A: 5.03 µM/kg

Q: What about the IC50 [7] of the same compound?
A: 0.5 µM

Q: For `CN(C)CCO/N=C/C=C/[C@H]1CC[C@]2(O)[C@@H]3CC[C@@H]4C[C@@H](O)CC[C@]4(C)[C@H]3CC[C@]12C.O=C(O)C(=O)O`, which Emax (Cavia porcellus [20]) is on record?
A: 110%

Q: And the LD (Cavia porcellus [21])?
A: 0.385 µM/kg

Q: What about the “Concentration giving maximal inotropic effect” value [22] of the same compound?
A: 0.3 µM

Q: What about the Emax [2] of the same compound?
A: 191%

Q: And the EC50 (Cavia porcellus [3])?
A: 0.057 µM

Q: And the ED80 (Cavia porcellus [23])?
A: 0.185 µM/kg

Q: What about the Emax (Cavia porcellus [24]) of the same compound?
A: 0.275 µM/kg

Q: What about the IC50 [7] of the same compound?
A: 0.03 µM

Q: Which results are given for `C[C@H]1O[C@@H](O[C@H]2[C@@H](O)C[C@H](O[C@H]3[C@@H](O)C[C@H](O[C@H]4CC[C@@]5(C)[C@H](CC[C@@H]6[C@@H]5C[C@@H](O)[C@]5(C)[C@@H](C7=CC(=O)OC7)CC[C@]65O)C4)O[C@@H]3C)O[C@@H]2C)C[C@H](O)[C@@H]1O` [DIGOXIN]?
A: ED80 (Cavia porcellus [25]): 0.205 µM/kg; Concentration giving maximal inotropic effect [22]: 1 µM; Emax [2]: 184%; EC50 (Cavia porcellus [3]): 0.38 µM; LD (Cavia porcellus [26]): 1.25 µM/kg; Emax (Cavia porcellus [27]): 167%; dose to obtain Emax (Cavia porcellus [28]): 0.576 µM/kg

Q: Which results are given for `CN(C)CCO/N=C\CC[C@H]1CC[C@]2(O)[C@@H]3CC[C@@H]4C[C@@H](O)CC[C@]4(C)[C@H]3CC[C@]12C.O=C(O)C(=O)O`?
A: Emax [2]: 150%; EC50 (Cavia porcellus [3]): 0.65 µM; LD (Cavia porcellus [29]): 7.83 µM/kg; ED80 (Cavia porcellus [30]): 0.814 µM/kg; Emax (Cavia porcellus [31]): 132%; Emax (Cavia porcellus [32]): 3.65 µM/kg; IC50 [7]: 0.1 µM
